# Screens as filed in PubChem.
# Autophagy HCS: alters autophagy in cells | MEF GFP-LC3 puncta imaging; test concentration mostly 10 µM | calls only at 10 µM (by protocol) | 190,000 compounds, 0.98% hits | AID 463193;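 active = percentage of spot-positive cells more than 3 SD above its plate mean, without a fluorescence outlier flag or 80% toxicity; inconclusive = no clear call, values can overlap the other calls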;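 note: spot-positive cell cutoff set from DMSO-treated cells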
# sdo1 growth: sdo1-depleted yeast growth rescue | z-score at 10 µM | AID 817 | S. cerevisiae sdo1-depleted JHY4D growth rescue, OD600 30 h; stronger effect = higher value; pdr5 snq2 efflux-pump mutant strain | 140,000 compounds, 0.21% hits;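 active = z-score above 3 at both the 24 hr and the 30 hr optical density reads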;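 note: z-score against mean and SD of all compound wells on the same plate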
# HCT116 bCat-KO: beta-catenin-lacking colon tumor cell growth suppression; HCT116 beta-catenin knockout viability, CellTiter-Glo, 60 h; stronger effect = lower value; viability, % at 10 µM; 140,000 compounds, 1.5% hits;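 active = viability at or under a set limit, the compound median less 4 SD, cut at about 6% in these data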;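 note: 0% = Hyamine 1622 control at 20 µM and 100% = untreated cell control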
# Dynein cargo inh: dynein cargo transport inhibition | AID 1381 | 220,000 compounds, 0.47% hits | z-score, hits read low | 3617.4 mouse cells, GR-EGFP nuclear translocation imaging; test concentration mostly 20 µM; stimulated with dexamethasone, 1 µM; stronger effect = lower value;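 active = plate z-score of nuclear minus cytoplasmic receptor signal below a set negative limit, without overly bright fluorescence or cell loss, cut at about -3.5 in these data, passing the limit was not always enough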;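 note: z-score of nuclear minus cytoplasmic ring GR-EGFP intensity difference per well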
#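 medium = tetracycline-free induction medium containing charcoal-stripped FBS | also added = 1.0 µM final dexamethasone stimulus | schedule = 48 h induction, 1 h compound, 30 min dex at 37 °C | technique = fixed, Hoechst-stained cells imaged at 10x for EGFP | measure = GR-EGFP nuclear translocation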
# HCT116 PTEN-null: growth suppressors of cells with PTEN tumor suppressor deletion; AID 827; 140,000 compounds, 1.2% hits; HCT116 PTEN-null viability, CellTiter-Glo, 60 h; stronger effect = lower value; viability, % at 10 µM;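 active = viability at or below a set limit, 4 SD under the median of all tested compounds, cut at about 3.7% in these data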;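 note: PTEN knockout HCT116 line with beta catenin targeted HCT116 as companion control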
# Dynein confirm: dynein cargo transport inhibition, confirmation. 1,000 compounds, 69% hits. calls only at 20 µM. 3617.4 GR-EGFP nuclear translocation imaging, dexamethasone-induced. AID 463116. shares compounds with Dynein cargo inh;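 active = inhibition of receptor movement into the nucleus at or above a set limit in both runs, with normal cell brightness and cell count; inconclusive = limit reached in only one run, brightness and count normal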;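 note: dexamethasone at 1 µM final in well for 30 min; nuclear minus cytoplasmic GR-EGFP mean intensity difference in channel 2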
# * = called active by the depositor; i = inactive; u = inconclusive; x = no result shown; + = active, no number. Shown are actives, neighbours in structure and some others; about 2.2% of the full set was active somewhere.
SMILES,Autophagy HCS,sdo1 growth,HCT116 bCat-KO,Dynein cargo inh,HCT116 PTEN-null,Dynein confirm
NC(=O)N/N=C/c1c(Sc2nnnn2-c2ccccc2)nc2ccccn2c1=O,x,x,x,-5.3*,x,i
CCCCc1ccc(/C=C2\C(=O)c3ccccc3C(O)=C2C(=O)OCC)cc1,i,-1,67,-4.2*,68,+
CCOc1ccccc1C(=O)N1CCN(c2ccc(C(F)(F)F)cn2)CC1,i,x,x,2.1,x,x
O=C(/C=C/c1ccncc1)c1ccc2c(c1)OCCO2,i,x,x,-5.4*,x,+
Cc1ccc(NC(=O)c2ccc(NCCN)c([N+](=O)[O-])c2)cc1,i,0.26,84,-0.38,81,x
COc1cc2c(cc1OC)CN(CCC(=O)c1ccc(Br)cc1)CC2,i,x,x,-4.1*,x,u
O=C1CCCCc2sc(Br)c([N+](=O)[O-])c2N1,x,x,x,-6.5*,x,+
CC(C)(C)C(=O)Cn1ncc(Br)c(Br)c1=O,i,x,x,-4.4*,x,+
CCCC(=O)N1CCN(c2ccc(NC(=O)c3ccc([N+](=O)[O-])o3)cc2)CC1,i,x,x,-4.1*,x,+
Cc1ccc(S(=O)(=O)/N=C(\Sc2ccccc2)c2ccccc2)cc1,i,-1.2,87,-3.5*,92,+
Brc1ccc(-c2cn3c(n2)CCc2ccc4cccnc4c2-3)cc1,i,-1,63,1.5,63,x
COc1ccc(N(C(=O)CCl)C(C(=O)NC2CCCCC2)c2cccnc2)cc1 (centres undefined),i,0.45,2.8*,-5.4*,2.5*,+
COc1ccc(C(=O)/C=C/c2ccc(N3CCCCC3)c([N+](=O)[O-])c2)cc1,i,-0.38,98,-2.1,103,x
CC(=O)N1CCN(c2ccc(NC(=O)c3ccc4c(c3)OCCO4)cc2Cl)CC1,i,x,x,-0.22,x,x
COc1ccc(NC(=S)N(Cc2cccnc2)Cc2cc3cc(OC)c(OC)cc3[nH]c2=O)cc1,i,x,x,-0.43,x,x
CCOC(=O)CSC1=NC(=O)/C(=C/c2ccc(Br)cc2)S1,i,x,x,-4.3*,x,+
C(=N\NC1=Nc2cccc3cccc1c23)/c1ccccn1,i,x,x,-1.5,x,x
CC(C)N1C(=O)/C(=C/c2nc3ccccc3c(=O)n2-c2ccccc2)c2ccccc21,i,-1.2,2.5*,-4.1*,2.1*,+
CCn1c2ccc(OC)cc2c2nc3ccccc3nc21,i,-1.1,62,-0.16,73,x
Cc1cccc(C(=O)NCC(=O)Nc2ccc(S(=O)(=O)Nc3nc(C)cc(C)n3)cc2)c1,i,x,x,0.94,x,x
O=C(Nc1cc([N+](=O)[O-])ccc1Cl)C1CC1,i,0.62,95,-0.46,95,x
Cc1ccc(C(=O)/C=C/c2ccccc2[N+](=O)[O-])cc1,i,x,x,-4.7*,x,+
O=C1C=C(NC2=CC3OC(c4ccccc4)OCC3OC2=O)CCC1 (centres undefined),i,-0.71,95,-4.4*,104,+
O=[N+]([O-])c1ccc2c(c1)N([O-])C1(CCCCC1)[N+]2=O,x,x,x,-3.6*,x,+
CC1(C)CC(C(CC(=O)N2CCCC2)Cc2ccccc2)CCO1 (centres undefined),x,x,x,2.1,x,x
SMILES,Autophagy HCS,sdo1 growth,HCT116 bCat-KO,Dynein cargo inh,HCT116 PTEN-null,Dynein confirm
CC(=O)N1c2ccccc2C(CBr)=CC1(C)C,x,x,x,-5.2*,x,i
Cc1cc(C)cc(OC(=O)CS(=O)c2ccc(C(F)(F)F)cc2[N+](=O)[O-])c1 (centres undefined),i,-0.89,98,-3.7*,82,+
CN(CCC#N)S(=O)(=O)c1ccc2[nH]cc(C(=O)NCCc3ccccc3)c(=O)c2c1,i,-0.06,96,-0.38,90,x
COc1cccc(OCC(O)CN2CCC(CN3C(=O)c4cccc5cccc(c45)C3=O)CC2)c1 (centres undefined),i,x,x,-0.75,x,x
COc1cc(/C=C/C(=O)OCC(=O)Nc2ccc3c(c2)OCCO3)ccc1OCC#N,i,-1.1,104,0.38,99,x
CN(c1ccccc1)S(=O)(=O)c1cccc(NC(=O)CCN2C(=O)C3CCCCC3C2=O)c1 (centres undefined),i,x,x,-0.93,x,x
O=C(c1ccccc1Cl)N(Cc1ccc(Br)cc1)N1C(=O)CCCC1=O,i,x,x,-0.48,x,x
